Reference: the EternaBench riboswitch data

Columns and labels:
[1] = system: MS2 coat protein; assay: apparent Kd, MS2 coat protein; higher = weaker binding; RNA-MaP array; theophylline 2 mM where present
Outline: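 Green signal from SNAP-549-labelled MS2 coat protein was normalised to red-channel RNA signal and to the median Fmax of control clusters. The protein was titrated from 0.7 or 1.5 nM, doubling to 3 µM, without and then with constant ligand, over designs transcribed by stalled E. coli RNA polymerase on Illumina sequencing-chip clusters, in 100 mM Tris-HCl pH 7.5, 80 mM KCl, 4 mM MgCl2, BSA, DTT, yeast tRNA and Tween-20. The apparent Kd is the median of filtered per-cluster binding-curve fits.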

[2] = system: MS2 coat protein; assay: apparent Kd, MS2 coat protein; higher = weaker binding; RNA-MaP array
Outline: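 Apparent Kd is the median of per-cluster binding-curve fits for designed RNAs transcribed from sequenced DNA templates on an Illumina sequencing chip. The RNAs were incubated at room temperature with fluorescently labeled MS2 coat protein at 1.5 nM to 3 μM, with or without input ligand, and designs measured on fewer than 10 clusters were excluded.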

[3] = designed as: OFF switch for theophylline, no ligand
[4] = ligand present: theophylline, designed as: OFF switch for theophylline
[5] = designed as: ON switch for theophylline, no ligand
[6] = ligand present: theophylline, designed as: ON switch for theophylline
[7] = designed as: ON switch for flavin mononucleotide, no ligand
[8] = ligand present: flavin mononucleotide, designed as: ON switch for flavin mononucleotide
[9] = designed as: OFF switch for flavin mononucleotide, no ligand
[10] = ligand present: flavin mononucleotide, designed as: OFF switch for flavin mononucleotide
[11] = designed as: ON switch for tryptophan, no ligand
[12] = ligand present: tryptophan, designed as: ON switch for tryptophan

Sequence	apparent Kd [2, 9]	apparent Kd [2, 10]	further results
AGCGACAUGCGUGAUACCAGCUACAUGAGGAUCACCCAUGUGAGUAGGAAACUACUGUGUAGCCCUUGGCAGCACAGUGCAUGUC	–	–	apparent Kd [1, 3]: 10.5 nM; apparent Kd [1, 4]: 63.7 nM
AGUGUUAUAACUGAUACCAGACUUGCGCUUAAACAUGAGGAUCACCCAUGUAAAAUGGUUGUCCCUUGGCAGCAGAAAAUACACA	–	–	apparent Kd [1, 5]: 74.1 nM; apparent Kd [1, 6]: 21.6 nM
AUAAGUAAUGUUACGUGUUUUAUUACAGAUACCAGACUAUACGUUGUCCCUUGGCAGCUGAAUUACAUGAGGAUCACCCAUGUUG	–	–	apparent Kd [1, 3]: 15.1 nM; apparent Kd [1, 4]: 17.3 nM
AUACCUAAUGUUACAUUUUCCUUUUCAGAUACCAGACUUUACGUUGUCCCUUGGCAGCUGUAUCACAUGAGGAUCACCCAUGUUG	–	–	apparent Kd [1, 5]: 16.6 nM; apparent Kd [1, 6]: 16.9 nM
AUAUGAUCAUACGAUACCAGAAAUGGUAUUCCUUUAUUUCUUACAUGAGGAUCACCCAUGUUCCCUUGGCAGCGUAUGAUCAUAU	–	–	apparent Kd [1, 3]: 363 nM; apparent Kd [1, 4]: 123 nM
UAUUUGGCGCUAGGAUAUAAAGGAACUAUUUAAUUAGAAGGAGCACGGGAACCUGAGGUACAUGAGGAUCACCCAUGUCUGAUA	–	–	apparent Kd [2, 7]: 17.6 nM; apparent Kd [2, 8]: 19.1 nM
UCACCAUGUCGAAACAUGAGGAUCACCCAUGUGAAUCAUGACAGAAGGUCUAUAGAAUGACGGAAGAAGGAUAUGUCAAUGCGC	17.8 nM	17.4 nM	–
UCAUGGUCUGGAGAGAGAAUUACAUGAGGAUCACCCAUGUGCAGAAGGAGUUAUCGCACAACAAACUAGGAUAUGCCAAGAAUU	–	–	apparent Kd [2, 7]: 98.1 nM; apparent Kd [2, 8]: 152 nM
UCCAAAUUCCAGAAGGCGUUUAAGCGAGGGUAGGGCGUGCAACAUGAGGAUCACCCAUGUAAUCACGAGGAUAUGGGAGGCACC	7.65 nM	8.34 nM	–
UCGGUUCGUGUAGGAUAUACUCGCAAACAGGCAAAAUGCCUACAUGAGGAUCACCCAUGUUAGUGGUAGAAGGACACCUCAACA	–	–	apparent Kd [2, 7]: 479 nM; apparent Kd [2, 8]: 115 nM
UCUAACAUGAGGAUCACCCAUGUGGGUUAUCGAGGACCGGUACGGCCGCCACUCGACCAGUAUAACUGGCUAGAACGUAUUUGAU	–	–	apparent Kd [2, 11]: 34 nM; apparent Kd [2, 12]: 26.6 nM
UCUCUCGAUGUGCAUUGACAUGAGGAUCACCCAUGUACUGCCUAGGAUAUAACUGGCCCGAUCAGUUAGAAGGAGGGAGAAUAG	6.67 nM	6.51 nM	–
UGAUUGAGCGGAGGAUAUCUUAAUGAGCACGUAAGAGAAGGCCGGUGGCUCCUAUAUGCAGCGCACAUGAGGAUCACCCAUGUC	170 nM	91.6 nM	–
UGGACUUCAGGAUAUACAUGAGGAUCACCCAUGUAUACGUGUAUGAUCCCAGAAACAAGUAGAAGGGAAAGCCG	5.71 nM	5.65 nM	–
UGGCGCUGUGCAGGAUAUAUCAAUUAGAACAGGGCGCAGGGUAGAAACAUGAGGAUCACCCAUGUAUAGAAGGGCACAGUAGGU	53.1 nM	49.7 nM	–
UGGGAACAUGAGGAUCACCCAUGUGAGGAUAUCCACCGAUUUCACACGAUAGGCACAAGGAGAAGGCACACCUA	33.9 nM	36.2 nM	–
UGUAACGAAGGAUAUACAAGAAGACAAGUGCGGCAGUACGUACAUGAGGAUCACCCAUGUAGAAGGUCGAAGGC	7.03 nM	7.66 nM	–
UGUACAACAUGAGGAUCACCCAUGUGGCACCUCUGUCGAUUCGAGGAUAUCAGGUAAAGUGGCUGUGAGAAGGCGAAAGUUCCG	65 nM	50.3 nM	–
UGUAUGUUAGGAUAUAGUGUGACACUGUAAUUGCUCGGCACCUAGAAGGAACAUGAGGAUCACCCAUGUGGUGG	337 nM	244 nM	–
UGUCCGUGAUCGGCCGCCACUCAACAAACCUGUGGAAACUGACAUGAGGAUCACCCAUGUUCUUGGAGGACCGGGAUUGCUUCGA	–	–	apparent Kd [2, 11]: 14.6 nM; apparent Kd [2, 12]: 17.3 nM
UUACAAAACCAGAAGGUCUAAAAGAUUAAAUGAGAAGGAUAUGGCUAAACAUGAGGAUCACCCAUGUAGAAAACGAUACGUGAU	–	–	apparent Kd [2, 7]: 37.8 nM; apparent Kd [2, 8]: 29.9 nM
UUAGAGAGAGGAUAUACAGAGUAUCAACUCGGCGGACAAGAACAUGAGGAUCACCCAUGUAGAAGGCUCUCAGA	18.6 nM	67.1 nM	–
UUCACGUUAGGAUAUCGCGUCAGCACAGCCUGUAUGGCAAGCGAGAAGGAACAUGAGGAUCACCCAUGUCGGAC	11.4 nM	28.7 nM	–
UUCUACUAGUGACACUACUAGACAUGAGGAUCACCCAUGUCAGAGGAUAUGGAAAGACAUUAUUACCAGAAGGCUGCCAAGGUA	–	–	apparent Kd [2, 7]: 15.6 nM; apparent Kd [2, 8]: 15 nM
UUGGGACAUGAGGAUCACCCAUGUCAGGAUAUAUAUAAUCUGCGCGACGAGGGAUACAAUAGAAGGGACAACGG	18.2 nM	15.1 nM	–
UUUAGGUCAGAGAAGGGCCAUUCUACAUACUCGGCAGGAUAUCUAUUACCUGACAUGAGGAUCACCCAUGUGGUGAACCGACCA	–	–	apparent Kd [2, 7]: 199 nM; apparent Kd [2, 8]: 311 nM
